Reference: ChEMBL document CHEMBL2177069, “Novel peptidomimetic compounds containing redox active chalcogens and quinones as potential anticancer agents” (Eur J Med Chem, 2012)

Key:
DU-145 = assay: Cytotoxicity against human DU145 cells; assay type: functional
Saccharomyces cerevisiae [1] = assay: Growth inhibition of UFD2-deficient Saccharomyces cerevisiae YDL190C mutant at 20 ug/disc after 24 to 48 hrs by agar diffusion assay; assay type: functional; conditions: read-out: DIZ
How it was run: (§1)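 S. cerevisiae deletion mutants or wild type grown on YPD, seeded into liquid agar medium at an optical density of 0.1. 6 mm paper discs soaked with methanolic compound solution were placed on the plates and incubated at 30 °C. Growth was checked after 1 and 2 days, and the inhibition zone diameter was recorded in mm.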

Saccharomyces cerevisiae [2] = assay: Growth inhibition of GTT2-deficient Saccharomyces cerevisiae YLL060C mutant at 20 ug/disc after 24 to 48 hrs by agar diffusion assay; assay type: functional; conditions: read-out: DIZ; how it was run: as §1
Saccharomyces cerevisiae [3] = assay: Growth inhibition of WSC4-deficient Saccharomyces cerevisiae YHL028W mutant at 20 ug/disc 24 to 48 hrs by agar diffusion assay; assay type: functional; conditions: read-out: DIZ; how it was run: as §1
Saccharomyces cerevisiae [4] = assay: Growth inhibition of PST2-deficient Saccharomyces cerevisiae YDR032C mutant at 20 ug/disc 24 to 48 hrs by agar diffusion assay; assay type: functional; conditions: read-out: DIZ; how it was run: as §1
Saccharomyces cerevisiae [5] = assay: Growth inhibition of SOD1-deficient Saccharomyces cerevisiae YJR104C mutant at 20 ug/disc after 24 to 48 hrs by agar diffusion assay; assay type: functional; conditions: read-out: DIZ; how it was run: as §1
[6] = Cytotoxicity against human PHF cells after 24 hrs by MTT assay; assay type: cell-based
How it was run: (§2)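 MTT assay. Cells were seeded at 50,000 cells/mL in medium with 10% fetal calf serum and grown for two days at 37 °C, 10% CO2. Serial dilutions of compound were then added for 24 h. MTT was added (final 0.5 mg/mL) for 2 h, and the formazan was pelleted, washed, dissolved in isopropanol with 0.4% HCl and read at 590 nm. IC50 is the concentration giving 50% of untreated-control absorbance, taken from dose-response curves; mean of two parallel experiments.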

A-431 = assay: Cytotoxicity against human A431 cells after 24 hrs by MTT assay; assay type: functional, cell-based; conditions: A-431, 24 h; how it was run: as §2
A498 [7] = assay: Cytotoxicity against human A498 cells after 24 hrs by MTT assay; assay type: functional, cell-based; conditions: A498, 24 h; how it was run: as §2
MCF7 = assay: Cytotoxicity against human MCF7 cells after 24 hrs by MTT assay; assay type: functional, cell-based; conditions: MCF7, 24 h; how it was run: as §2
MDA-MB-468 = assay: Cytotoxicity against human MDA-MB-468 cells; assay type: functional
T47D = assay: Cytotoxicity against human T47D cells; assay type: functional
MDA-MB-231 = assay: Cytotoxicity against human MDA-MB-231 cells; assay type: functional
UO-31 = assay: Cytotoxicity against human UO31 cells; assay type: functional
SN12C = assay: Cytotoxicity against human SN12C cells; assay type: functional
ACHN = assay: Cytotoxicity against human ACHN cells; assay type: functional
A498 [8] = assay: Cytotoxicity against human A498 cells; assay type: functional
[9] = Cytotoxicity against human 786-O cells; assay type: functional
SK-OV-3 = assay: Cytotoxicity against human SKOV3 cells; assay type: functional
NCI/ADR-RES = assay: Cytotoxicity against human NCI/ADR-RES cells; assay type: functional
OVCAR-4 = assay: Cytotoxicity against human OVCAR4 cells; assay type: functional
OVCAR-5 = assay: Cytotoxicity against human OVCAR5 cells; assay type: functional
SK-MEL-28 = assay: Cytotoxicity against human SK-MEL-28 cells; assay type: functional
SK-MEL-2 = assay: Cytotoxicity against human SK-MEL-2 cells; assay type: functional
MDA-MB-435 = assay: Cytotoxicity against human MDA-MB-435 cells; assay type: functional
Malme-3M = assay: Cytotoxicity against human MALME-3M cells; assay type: functional
M14 = assay: Cytotoxicity against human M14 cells; assay type: functional
U-251 = assay: Cytotoxicity against human U251 cells; assay type: functional
LOX IMVI = assay: Cytotoxicity against human LOXIMVI cells; assay type: functional
SNB-75 = assay: Cytotoxicity against human SNB75 cells; assay type: functional
SF-539 = assay: Cytotoxicity against human SF539 cells; assay type: functional
HT-29 = assay: Cytotoxicity against human HT-29 cells; assay type: functional
HCT-116 = assay: Cytotoxicity against human HCT116 cells; assay type: functional
HCT-15 = assay: Cytotoxicity against human HCT15 cells; assay type: functional
HCC 2998 = assay: Cytotoxicity against human HCC2998 cells; assay type: functional
COLO 205 = assay: Cytotoxicity against human COLO205 cells; assay type: functional
NCI-H522 = assay: Cytotoxicity against human NCI-H522 cells; assay type: functional
NCI-H226 = assay: Cytotoxicity against human NCI-H226 cells; assay type: functional
MOLT-4 = assay: Cytotoxicity against human MOLT4 cells; assay type: functional
[10] = read-out: pLC50 (the source's name) (converted)

`CC1=C([Se]CC(OC(=O)[C@@H](CSSC(C)(C)C)NC(=O)C(C)(C)C)C(=O)NCCCCCC(=O)OCc2ccccc2)C(=O)c2ccccc2C1=O` (some centres undefined) showed a GI50 (DU-145) of 2.14 µM, an LC50 (DU-145) of 9.55 µM and a TGI (DU-145; read-out: pTGI (converted)) of 4.47 µM. The zone of inhibition at 20 µg/disc (Saccharomyces cerevisiae [1]) was 0 mm, the zone of inhibition at 20 µg/disc (Saccharomyces cerevisiae [2]) was 12 mm and the zone of inhibition at 20 µg/disc (Saccharomyces cerevisiae [3]) was 14 mm. The zone of inhibition at 20 µg/disc (Saccharomyces cerevisiae [4]) was 11 mm, the zone of inhibition at 20 µg/disc (Saccharomyces cerevisiae [5]) was 12 mm and the IC50 [6] was 4 µM. It also gave an IC50 (A-431) of 4 µM, an IC50 (A498 [7]) of 13 µM and an IC50 (MCF7) of 8 µM. It also gave a GI50 (MDA-MB-468) of 2.19 µM, an LC50 (MDA-MB-468) of 8.51 µM and a TGI (MDA-MB-468; read-out: pTGI (converted)) of 4.37 µM. The GI50 (T47D) was 2.19 µM, the LC50 (T47D) was > 100 µM and the TGI (T47D; read-out: pTGI (converted)) was 6.46 µM. It also gave a GI50 (MDA-MB-231) of 1.91 µM, an LC50 (MDA-MB-231) of 9.33 µM and a TGI (MDA-MB-231; read-out: pTGI (converted)) of 4.27 µM. It also gave a GI50 (UO-31) of 1.48 µM, an LC50 (UO-31) of 6.76 µM and a TGI (UO-31; read-out: pTGI (converted)) of 3.16 µM. For the same compound, the GI50 (SN12C) was 2 µM, the LC50 (SN12C) was 7.59 µM and the TGI (SN12C; read-out: pTGI (converted)) was 3.89 µM. For the same compound, the GI50 (ACHN) was 2.14 µM, the LC50 (ACHN) was 14.5 µM and the TGI (ACHN; read-out: pTGI (converted)) was 4.9 µM. For the same compound, the GI50 (A498 [8]) was 1.62 µM, the LC50 (50% lethal concentration) (A498 [8]) was 56.2 µM and the TGI (A498 [8]; read-out: pTGI (converted)) was 4.79 µM. The GI50 ([9]; 786-0) was 2.09 µM, the LC50 ([9]; 786-0) was 6.31 µM and the TGI ([9]; 786-0, read-out: pTGI (converted)) was 3.63 µM. For the same compound, the GI50 (SK-OV-3) was 1.55 µM, the LC50 (SK-OV-3) was 5.5 µM and the TGI (SK-OV-3; read-out: pTGI (converted)) was 2.95 µM. The GI50 (NCI/ADR-RES) was 3.39 µM, the CC50 (NCI/ADR-RES; [10]) was > 100 µM and the TGI (NCI/ADR-RES; read-out: pTGI (converted)) was 11.5 µM. For the same compound, the GI50 (OVCAR-4) was 1.58 µM, the LC50 (OVCAR-4) was 5.62 µM and the TGI (OVCAR-4; read-out: pTGI (converted)) was 2.95 µM. For the same compound, the GI50 (OVCAR-5) was 2.57 µM, the LC50 (OVCAR-5) was 17.4 µM and the TGI (OVCAR-5; read-out: pTGI (converted)) was 5.5 µM. It also gave a GI50 (SK-MEL-28) of 1.91 µM, an LC50 (SK-MEL-28) of 6.46 µM and a TGI (SK-MEL-28; read-out: pTGI (converted)) of 3.55 µM. It also gave a GI50 (SK-MEL-2) of 2.24 µM, an LC50 (SK-MEL-2) of 39.8 µM and a TGI (SK-MEL-2; read-out: pTGI (converted)) of 5.01 µM. For the same compound, the GI50 (MDA-MB-435) was 2.29 µM, the LC50 (MDA-MB-435) was 25.1 µM and the TGI (MDA-MB-435; read-out: pTGI (converted)) was 5.5 µM. It also gave a GI50 (Malme-3M) of 2.51 µM, an LC50 (Malme-3M) of 13.5 µM and a TGI (Malme-3M; read-out: pTGI (converted)) of 5.13 µM. The GI50 (M14) was 2.04 µM, the LC50 (M14) was 7.94 µM and the TGI (M14; read-out: pTGI (converted)) was 4.07 µM. The GI50 (U-251) was 1.26 µM, the LC50 (U-251) was 6.31 µM and the TGI (U-251; read-out: pTGI (converted)) was 2.82 µM. For the same compound, the GI50 (LOX IMVI) was 2.57 µM, the LC50 (LOX IMVI) was 42.7 µM and the TGI (LOX IMVI; read-out: pTGI (converted)) was 7.59 µM. For the same compound, the GI50 (SNB-75) was 1.38 µM, the LC50 (SNB-75) was 5.13 µM and the TGI (SNB-75; read-out: pTGI (converted)) was 2.69 µM. The GI50 (SF-539) was 1.91 µM, the LC50 (SF-539) was 5.89 µM and the TGI (SF-539; read-out: pTGI (converted)) was 3.39 µM. The GI50 (HT-29) was 2.69 µM, the LC50 (HT-29) was > 100 µM and the TGI (HT-29; read-out: pTGI (converted)) was 7.41 µM. For the same compound, the GI50 (HCT-116) was 1.55 µM, the LC50 (HCT-116) was 8.91 µM and the TGI (HCT-116; read-out: pTGI (converted)) was 3.72 µM. It also gave a GI50 (HCT-15) of 3.24 µM, an LC50 (HCT-15) of 66.1 µM and a TGI (HCT-15; read-out: pTGI (converted)) of 12.9 µM. It also gave a GI50 (HCC 2998) of 2.19 µM, an LC50 (HCC 2998) of 7.24 µM and a TGI (HCC 2998; read-out: pTGI (converted)) of 3.98 µM. It also gave a GI50 (COLO 205) of 1.82 µM, a CC50 (COLO 205; [10]) of 6.76 µM and a TGI (COLO 205; read-out: pTGI (converted)) of 3.47 µM. It also gave a GI50 (NCI-H522) of 1.7 µM, an LC50 (NCI-H522) of 6.17 µM and a TGI (NCI-H522; read-out: pTGI (converted)) of 3.24 µM. It also gave a GI50 (NCI-H226) of 2.34 µM, a CC50 (NCI-H226; [10]) of 9.12 µM and a TGI (NCI-H226; read-out: pTGI (converted)) of 4.68 µM. The GI50 (MOLT-4) was 3.24 µM, the LC50 (MOLT-4) was > 100 µM and the TGI (MOLT-4; read-out: pTGI (converted)) was 9.55 µM.
